Screening results: PubChem, several laboratories
ZTA counter = counter-screen for EBNA-1 inhibitors: inhibitors of Epstein-Barr virus ZTA. P03206. ZTA-DNA binding, fluorescence polarization. inhibition, % at 11 µM. hit rate 0.15% among 320,000. AID 2234; in the data active means inhibition above about 33%
Target sequence (P03206 whole entry, looked up): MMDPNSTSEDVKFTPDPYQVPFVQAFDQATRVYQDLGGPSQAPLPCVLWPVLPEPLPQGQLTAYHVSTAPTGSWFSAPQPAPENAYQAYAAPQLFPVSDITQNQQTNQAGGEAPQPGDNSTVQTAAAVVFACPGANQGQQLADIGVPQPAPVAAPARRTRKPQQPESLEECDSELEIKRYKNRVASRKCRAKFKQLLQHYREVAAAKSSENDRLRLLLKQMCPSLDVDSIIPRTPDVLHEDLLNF
eIF4H FP inh = inhibitors of RNA binding by human eIF4H | hit rate 0.94% among 290,000 | Q15056 | AID 2012 | inhibition, % at 35 µM | eIF4H fluorescence polarization binding assay;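 further: calls also rest on retests at 20 µM and on dose response follow-up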
MLLE-PAM2 inh = blocks PAM2 peptide binding to the PABP1 MLLE domain; P11940; GST-MLLE / FITC-PAM2 fluorescence polarization; inhibition, % at 20 µM; hit rate 0.36% among 360,000; in the data active means inhibition above about 35%, passing the limit was not always enough;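 further: plate controls were DMSO wells with GST-MLLE for no effect and wells lacking GST-MLLE protein for full effect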
EBNA-1 inh = blocks EBNA-1 binding to DNA; inhibition, % at 14.8 µM; EBNA-1 DNA binding, fluorescence polarization; hit rate 0.34% among 300,000; in the data active means inhibition above about 28%
HCV NS3 hel inh = inhibitors of Hepatitis C virus NS3 helicase; NS3 helicase DNA unwinding, Cy5 molecular beacon fluorescence; inhibition, % at 10.9 µM; hit rate 0.56% among 290,000; AID 1800;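 active means inhibition above the mean of all tested compounds plus 3 SD, set per campaign, cut at about 35% in these data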;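 further: 0% = DMSO wells and 100% = thioflavine S control wells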
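test system = hepatitis C virus NS3 helicase domain fragment enzyme | reagent = annealed dual-labelled DNA beacon duplex, ATP-started | times = 1 h at 25 °C | detection = Cy5 fluorescence, 0 and 60 min reads | read-out basis = percent inhibition from t60/t0 fluorescence ratio | control set = DMSO and thioflavine S | replication = one well per compound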
PABP FP inh = PABP-poly(A) binding inhibition. inhibition, % at 35 µM. P11940. hit rate 1% among 290,000. PABP-poly(A) RNA binding, fluorescence polarization;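 further: calls also rest on retests at 20 µM and on dose response follow-up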
ZTA inh confirm = EBV ZTA DNA binding inhibition, confirmation; shares compounds with ZTA counter; Zta-ZRE DNA binding, fluorescence polarization; inhibition, % at 11.1 µM; hit rate 30% among 320;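 active means mean inhibition across triplicate runs above the hit threshold derived for the original primary screen, cut at about 33% in these data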;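 further: 0% = Zta with DMSO and 100% = wells lacking Zta protein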
EBNA1 counter = blocks EBNA-1 DNA binding in ZTA counter-screen. shares compounds with ZTA counter. fluorescence polarization. inhibition, % at 14.8 µM. 320 tested, under 10 active
* marks the source's active call; other numbers are inactive results; . = no result shown; ! = not confirmed by another sample. This is a sample that favours compounds with a hit; in the whole collection about 2.1% have one here. Unless noted, how the calls were made is not given here.

SMILES	ZTA counter	eIF4H FP inh	MLLE-PAM2 inh	EBNA-1 inh	HCV NS3 hel inh	PABP FP inh	ZTA inh confirm	EBNA1 counter
COc1cc(/C=C/c2[nH]c(=O)[nH]c(=O)c2[N+](=O)[O-])cc([N+](=O)[O-])c1O	36*	59*	24	-2	21	61*	55*	-8
Fc1cccc(C[n+]2csc3ccccc32)c1	0	4	26	-2	8	9	.	.
Nn1c(SCCOc2ccc(Cl)cc2)nnc1-c1cccnc1	-4	-8	-74	11	5	-4	.	.
c1cc2[nH]c3ccncc3c2cn1	.	.	-19	.	.	.	.	.
Cc1ccc(NC(=O)COC(=O)CCc2c[nH]c(=O)[nH]2)cc1	-6	7	87	3	5	10	.	.
CC1(C)CC(=O)C=C(c2ccc(-c3ccccc3)cc2)C1	48*	.	1	.	.	.	30	9
Cc1c(C)n(Cc2ccccc2)c2ncnc(NN)c12	39*	-2	-21	13	-26	2	-2	0
Cc1ccc(S(=O)(=O)N(C)c2ccccc2C(=O)N2CCCC2)cc1	155*	-20	-5	-9	-10	0	-9	-15
CCOC(=O)C1CCCCN1Cc1ccc(OC)c(OC)c1 (configuration not stated)	34*	4	11	4	5	7	-5	-8
CN(C)c1ccc(N=C/C=C2\N(C)c3ccccc3C2(C)C)cc1	163*	-13	-28	6	28	-4	2	-2
O=C1c2ccccc2-c2onc3ccc(NCCCn4ccnc4)c1c23	49*	127	.	12	35	120	32	21
O=C(NC(=S)NNS(=O)(=O)c1ccccc1)c1ccc([N+](=O)[O-])cc1	0	10	7	-10	-8	-2	.	.
O=C(Nc1ccccc1Sc1ccccc1)c1ccccc1F	37*	.	-6	-7	9	.	-2	-5
Cc1ccc(N2CC(C(=O)NCc3n[nH]c(=O)c4ccccc34)CC2=O)cc1C (configuration not stated)	-3	.	8	-1	.	.	.	.
Cc1ccc(NC(=O)CSCC#N)cc1	34*	3	27	7	4	-6	-14	-9
COC(=O)CCCC1=CC2=CC(=O)C(C)(OC(=O)c3cccs3)C(=O)C2=CN1C1CCCC1 (configuration not stated)	15	12	4	6	.	32	.	.
COc1cccc2c1C(=O)c1c(O)c3c(c(O)c1C2=O)C[C@@](O)(C(=O)CO)C[C@@H]3O[C@H]1C[C@H](N)[C@@H](O)[C@H](C)O1	72*	.	127	20	.	.	106*	12
COc1ccc(OC)c(N)c1	37*	40	9	20	-1	79	-13	-9
COc1cc(/C=C2\COC/C(=C\c3ccc(O)c(OC)c3)C2=O)ccc1O	52*	-1	-16	8	-17	12	42*	-11
Cc1nc(Nc2cnc(/C=C/c3cc(C(=O)Nc4cccc(C(F)(F)F)c4)ccc3C)cn2)cc(N2CCNCC2)n1	45*	-28	.	15	-89	-51	25	18
Cc1ccc(NC(=O)Nc2sc(=S)n(C)c2C)cc1	-12	3	-55	-31	1	-9	.	.
COc1ccc(C2/C(=C(/O)c3ccc(C)cc3)C(=O)C(=O)N2c2ccccn2)cc1 (configuration not stated)	10	1	-10	8	27	-6	.	.
O=C(COc1ccc2c(-c3ccccc3)cc(=O)oc2c1)Nc1ccc(CCO)cc1	16	36	-7	20	6	-2	.	.
O=C(Nc1cccc(C(=O)N2CCCCCC2)c1)c1ccco1	40*	-6	-4	1	-8	-2	-2	-3
COc1cc(O)c2c(c1)OC(c1ccc(O)cc1)CC2=O (configuration not stated)	34*	10	-11	-5	10	4	16	-8
SMILES	ZTA counter	eIF4H FP inh	MLLE-PAM2 inh	EBNA-1 inh	HCV NS3 hel inh	PABP FP inh	ZTA inh confirm	EBNA1 counter
CCn1c2ccccc2c2n[nH]c(=S)nc21	-10	-7	33	9	17	-1	.	.
N/C(=N\OC(=O)COc1ccc(Br)cc1Cl)c1ccccn1	74*	-13	0	-13	-6	-7	6	-10
O=C(O)c1cc(-c2cc(C(=O)O)c3ccccc3n2)nc2ccccc12	-10	-3	.	-10	9	-4	.	.
O=C(NC(=S)N1CCCc2ccccc21)c1ccccc1	12	3	34	-1	-4	16	.	.
N#Cc1c(-c2ccccc2)[nH]c(=S)[nH]c1=O	2	-4	28	3	5	16	.	.
Cc1ccc2oc(C(=O)N3CCCCCC3)c(C)c2c1	9	-2	9	4	-9	-2	.	.
O=C(Nc1ccc(N2CCCC2)cc1)C(Cl)c1ccccc1 (configuration not stated)	49*	4	13	27	4	-2	70*	36*
O=C(COC(=O)c1ccccc1Br)NCCC1=CCCCC1	7	-5	2	6	-5	8	.	.
CCc1nnc(NS(=O)(=O)c2ccc(NC(=S)NC(=O)/C=C/c3ccccc3)cc2)s1	37*	8	20	1	29	-6	13	5
C#CCOCCOCCOCCNc1nc(N2CCN(C(=O)CCCCCCCCCCNC(=O)[C@H](CCCCN)n3cc(CCO)nn3)CC2)nc(N2CCN(C(=O)CCCCCCCCCCNC(=O)[C@H](CCCN=C(N)N)n3cc(C[C@@H](C)CC)nn3)CC2)n1	36*	.	-17	5	.	.	65*	-4
Cc1ccc([N+](=O)[O-])cc1NC(=O)C1CCN(S(C)(=O)=O)CC1	49*	-3	3	-6	-9	-1	-3	-12
CN(C)CCOc1ccccc1-c1ccccc1	37*	-7	8	4	-1	-3	-12	-7
O=C(Cn1cnc2ccccc21)c1ccc(Cl)cc1	-8	6	-16	-12	1	7	.	.
